An excerpt weighted towards active compounds, which were near 6.3% of everything screened.
M1 ag: M1 muscarinic receptor agonists, primary screen, CHO-M1 cells, Fluo-4 calcium, agonist mode; AID 626, 2007; Muscarinic acetylcholine receptor M1; hit rate 3% among 64,000; Fluo-4 calcium fluorescence; hits give high values; B-score at 10 µM;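 active = fluorescence rise, raw or as B-score row- and column-corrected plate score, outside the 99.7% band of its plate's samples, either direction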
SF1 activator: activators of human SF-1, primary screen, cell-based, CHO-K1, Gal4-SF-1 LBD, luciferase luminescence | activation, % at 10 µM | hit rate 1.9% among 65,000 | CHO-K1 Gal4-SF-1 LBD luciferase reporter; % increase over DMSO SF-1-specific signal;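 active = activation above the mean activation of all tested compounds plus 3 SD, cut at about 50% in these data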
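System: CHO-K1 cells with Gal4–hSF-1 LBD chimera plus Gal4-driven luciferase; quantity: 4,000 CHO-K1 cells per well; compound: one dose, 10 µM compound, 1% DMSO; times: 20 h compound treatment, 37 °C; measured by: SteadyLite luciferase luminescence; read-out: percent activation versus DMSO; benchmarks: DMSO and mock-transfected background; replicates: one test per compound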
M1 antag: antagonists of rat M1 muscarinic receptor. Muscarinic acetylcholine receptor M1 (Rattus norvegicus), P08482. CHO-M1 cells, Fluo-4 calcium, ACh EC80 antagonist mode; hits give low values. B-score at 10 µM. hit rate 3.4% among 64,000. AID 628, 2007;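 active = calcium fluorescence response, raw or row-and-column corrected B-score, differing from the plate sample mean either way at a set confidence level, mostly lower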
MT1-MMP txn act: MT1-MMP promoter reporter activation – cell-based, luciferase luminescence, primary screen; HT1080 MT1-MMP promoter luciferase reporter, overnight; hits give high values; activation factor at 10 µM; hit rate 0.16% among 86,000;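 active = activation factor of at least 2 for MT1-MMP transcription at 10 µM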
RORa activator: activators of orphan receptor RORA, primary screen, cell-based, luminescence; CHO-K1 Gal4-RORA LBD luciferase reporter; percent increase over mock-subtracted basal signal; hit rate 1.5% among 65,000; activation, % at 10 µM; Nuclear receptor ROR-alpha (Homo sapiens), P35398;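 active = activation above the mean of all tested compounds plus 3 SD, cut at about 49% in these data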
M1 ag confirm: rat M1 muscarinic receptor agonists, confirmation, CHO-M1 cells, Fluo-4 calcium, duplicate retest | shares compounds with M1 ag | Fluo-4 calcium fluorescence, agonist mode; actives lie on both sides | fluorescence change (max-min) at 10 µM | hit rate 19% among 1,700;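 active = fluorescence change differs from the solvent-only DMSO control mean at a set confidence level in both duplicate runs; inconclusive = differs from solvent-only control mean in just one of two runs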;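 also: an EC20 dose of acetylcholine follows compound addition during the same imaging run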
M4 ag counter: agonist activity at rat M4 receptor, confirmation, counter-screen for M1 allosteric modulator project, cell-based, agonist mode; shares compounds with M1 ag; CHO M4/Gqi5 cells, Fluo-4 calcium fluorescence; actives lie on both sides; fluorescence change (max-min) at 10 µM; hit rate 9% among 1,700; AID 1741, 2009;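 active = fluorescence change differing from the plate's solvent-only control wells at 99.7% confidence in both duplicates, whether higher or lower; inconclusive = differs from solvent controls in only one of two duplicates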
Target sequence (P08485 whole entry, looked up): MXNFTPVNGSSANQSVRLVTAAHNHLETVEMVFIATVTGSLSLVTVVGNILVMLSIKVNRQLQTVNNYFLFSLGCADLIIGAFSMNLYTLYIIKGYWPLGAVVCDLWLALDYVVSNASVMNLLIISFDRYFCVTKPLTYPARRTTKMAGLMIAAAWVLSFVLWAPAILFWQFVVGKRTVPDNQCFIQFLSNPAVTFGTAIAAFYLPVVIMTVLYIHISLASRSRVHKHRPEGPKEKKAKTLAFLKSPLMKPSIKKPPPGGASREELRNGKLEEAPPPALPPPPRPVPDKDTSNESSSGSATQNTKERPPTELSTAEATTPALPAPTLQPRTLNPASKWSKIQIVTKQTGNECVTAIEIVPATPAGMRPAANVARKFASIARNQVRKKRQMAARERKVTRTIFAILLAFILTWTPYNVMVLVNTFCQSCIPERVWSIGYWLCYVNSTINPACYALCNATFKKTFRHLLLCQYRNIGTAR
Of the large screens only hits and unclear results are named; the others gave an inactive call (follow-up assays come after a bar, where shown).

Cc1ccc(C(=O)CC2(O)C(=O)N(Cc3ccc4c(c3)OCO4)c3ccccc32)cc1 (configuration not stated)	M1 ag 58.8 | M1 ag confirm inactive | M4 ag counter inactive
COc1ccc2c(c1)CCc1c(C(=O)NCCN3CCOCC3)noc1-2	none (no result: M1 ag, M1 antag)
Cc1ccc(OC(C)C)c(CN(CCO)CCO)c1	none (no result: M1 ag, SF1 activator, M1 antag, RORa activator)
COc1ccc(OC)c(C(c2nnnn2C2CCCC2)N2CCN(c3ccccc3)CC2)c1 (configuration not stated)	M1 ag -1.66 | M1 ag confirm inactive | M4 ag counter inactive
O=C(CSc1ncn(-c2ccccc2)n1)Nc1ccc(Br)cn1	none
CCCCNC(=O)c1ccccc1Cl	none (no result: M1 ag, SF1 activator, M1 antag, RORa activator)
COc1ccc(C(c2nnnn2C2CCCCC2)N2CCN(c3ccc(OC)cc3)CC2)cc1 (configuration not stated)	none
Cc1ccc(/C=c2\sc3nc(-c4cccs4)nn3c2=O)o1	M1 ag 45.7 | M1 ag confirm inactive | M4 ag counter inactive
CN1CC=C2C(C#N)=C(N)C(C#N)(C#N)[C@H](c3cccc(Cl)c3)C2C1 (some centres not stated)	M1 ag 53.5 (no result: MT1-MMP txn act) | M1 ag confirm 173 | M4 ag counter inactive
O=C(c1cccs1)N1CCN(C2CCCCC2)CC1	none
Cc1ccc(S(=O)(=O)c2c(N)n(Cc3ccco3)c3nc4ccccc4nc23)cc1	M1 ag 11.9 | M1 ag confirm inactive | M4 ag counter inactive
COc1ccc(OC)c(NC(=O)Cc2coc3ccc4ccccc4c23)c1	none (no result: M1 ag, SF1 activator, M1 antag, RORa activator)
CCOC(=O)c1oc2ccc(S(=O)(=O)Nc3ccc4c(c3)n(C)c(=O)n4C)cc2c1C	M1 ag 5.3 | M1 ag confirm inconclusive | M4 ag counter inactive
O=C(N1CCOCC1)N1CCN(c2ccc(F)cc2)CC1	none (no result: M1 ag, SF1 activator, M1 antag, RORa activator)
COc1ccc(C(=O)N2CCN(c3ccccn3)CC2)cc1	none (no result: M1 ag, SF1 activator, M1 antag, RORa activator)
CCCC(c1nnnn1Cc1ccc(OC)cc1)N1CCN(c2ccccc2OC)CC1 (configuration not stated)	none
N#Cc1c(N)sc(=S)c2c1CCCCC2	M1 ag 13.3 | M1 ag confirm inactive | M4 ag counter inactive
COc1ccccc1CCNC(=O)c1cnn2c(C(F)F)cc(C)nc12	M1 ag 2.48 | M1 ag confirm inactive | M4 ag counter inactive
C(=C\c1ccccc1)/CSc1nnc(-c2ccccn2)n1Cc1ccco1	none
CCCCN(C(=O)Nc1ccc(OCC)cc1)C1CCN(C(C)=O)CC1	none (no result: M1 ag, SF1 activator, M1 antag, RORa activator)
COC(=O)[C@@H]1C[C@H]2CC[C@H](O)C[C@H]2N1Cc1ccc(C(F)(F)F)cc1	none (no result: M1 ag, SF1 activator, M1 antag, RORa activator)
COc1cc([C@@H]2[C@H]3CN(C)CC=C3C(C#N)=C(N)C2(C#N)C#N)cc2c1OCO2	M1 ag 6.65 | M1 ag confirm inactive | M4 ag counter inactive
O=c1c(O)c(-c2ccc(O)cc2O)oc2cc(O)cc(O)c12	M1 ag 26.9 | M1 ag confirm 73.5 | M4 ag counter inactive
COc1ccc2[nH]c(C)c(C(=O)CN3CCN(C/C=C/c4ccccc4)CC3)c2c1	none (no result: M1 ag, SF1 activator, M1 antag, RORa activator)
COc1ccc(N2C(=O)CC(Sc3nc(C)c4c(n3)CCCC4)C2=O)cc1 (configuration not stated)	M1 ag 2.2 | M1 ag confirm inactive | M4 ag counter inactive
COc1ccccc1N=c1oc2cc(O)ccc2cc1C(N)=O	M1 ag 7.6 | M1 ag confirm inactive | M4 ag counter inactive
N#Cc1ccc(COc2ccc(CCO)cc2-n2nc3ccccc3n2)cc1	M1 ag 5.48 | M1 ag confirm inactive | M4 ag counter inactive
Cc1ccc(Cl)cc1N1CCN(C(=O)C2CCN(S(=O)(=O)c3c(C)nn(C)c3C)CC2)CC1	M1 ag 8.03, M1 antag -2.61 | M1 ag confirm inconclusive | M4 ag counter inactive
COc1cccc(NC(=O)c2ccc(NC(C)=O)cc2)c1	none (no result: M1 ag, SF1 activator, M1 antag, RORa activator)
Cc1cc(NC(=O)c2cccc3ccccc23)cc(C)c1OCC(=O)N1CCOCC1	none (no result: M1 ag, SF1 activator, M1 antag, RORa activator)
O=C(COc1ccc(S(=O)(=O)N2CCOCC2)cc1)Nc1ccc(Cl)c(C(F)(F)F)c1	none
Cc1ccc(S(=O)(=O)NCCCCCC(=O)N(C)C)cc1	none
COC(=O)c1ccc2c(=O)sc(N3CCC(C(N)=O)CC3)nc2c1	M1 ag 23.8 | M1 ag confirm 132 | M4 ag counter 136
COCCNC(=O)[C@H](C)/C=C(\I)C(NC(=O)OCc1ccccc1)c1ccc(C(=O)OC)cc1 (some centres not stated)	none (no result: M1 ag, SF1 activator, M1 antag, RORa activator)
O=C(NC1CCCCC1)C(c1ccco1)N(Cc1ccco1)C(=O)c1ccco1 (configuration not stated)	none
CCc1nnc(NC(=O)c2c(O)c3cccc4c3n(c2=O)CC4)s1	none
Cc1cc(-c2ccccc2)nc(N2CCC(C(=O)NCC3CCCCC3)CC2)n1	none (no result: M1 ag, SF1 activator, M1 antag, RORa activator)
CCn1c(=O)cc(SCC(=O)N2CCN(c3ccccn3)CC2)c2ccccc21	M1 ag 5.87 | M1 ag confirm -29.5 | M4 ag counter inactive
COc1ccccc1C1CC(c2ccc(Cl)cc2)Nc2ncnn21 (configuration not stated)	none
COC(=O)c1cccc(S(=O)(=O)N2CCC(NC(=O)NC34CC5CC(CC(C5)C3)C4)CC2)c1	M1 ag 3.76 | M1 ag confirm inconclusive | M4 ag counter inactive
COc1ccc(S(=O)(=O)C(C#N)c2nc3ccccc3nc2N2CCC(C)CC2)cc1 (configuration not stated)	M1 ag 3.95 | M1 ag confirm inconclusive | M4 ag counter inactive
CC1CCC(NC(=O)c2ccc3nc[nH]c3c2)CC1 (configuration not stated)	none (no result: M1 ag, SF1 activator, M1 antag, RORa activator)
CC1=C(C(=O)N2CCCCC2)C(c2cccs2)NC(=O)N1 (configuration not stated)	none
O=C(C1CCN(S(=O)(=O)c2cccc3cccnc23)CC1)N1CCN(c2ccc(Cl)cc2)CC1	M1 ag 3.37 | M1 ag confirm inactive | M4 ag counter inactive
COc1ccc(OC)c2[nH]c(=O)c(CCNC(=O)c3cc4ccccc4o3)cc12	M1 ag 2.54 | M1 ag confirm inactive | M4 ag counter inactive
CCOC(=O)N1CCC(NCCNC(=O)c2ccc(Cl)cc2)CC1	M1 ag 18.2 | M1 ag confirm 115 | M4 ag counter inactive

Screening results as filed in PubChem BioAssay.
